Series [1] is described as follows: Cyclic voltammetry. The format is physicochemical. Conditions: acetonitrile; for ipa/ipc, ratio of anodic to cathodic current / ΔEp, wave potential separation (Epa − Epc): scan rate 100 mV s−1; for E1/2, half wave potential (E1/2 = (Epa + Epc)/2) / Epa, anodic wave potential / Epc, cathodic wave potential: scan rate 100 mV s−1, V vs. Ag/AgCl. In short, it runs like this:
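Test compound at 0.5 mM in anhydrous acetonitrile with 0.1 M […] as background electrolyte. Three-electrode cell: glassy carbon working, Pt wire counter, Ag/AgCl reference. Scanned from −1.7 to +1.0 V at 100 mV s−1 with a 20 mV E step, 6 cycles per compound, at 25 °C. Half-wave potentials were taken from the voltammograms.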

The nature of series [2]: Host macrophage cytotoxicity, resazurin assay. The format is cell-based. Conditions: human, PMA-differentiated THP-1 cells (macrophages).
Series [3] relates to L. major strain IR173 amastigotes. The experiment in a line: Intramacrophage antileishmanial assay. The format is cell-based, Leishmania major. The following applies: activity retained 72 hours post macrophage lysis.
For series [4], the system named is L. donovani strain 9515 amastigotes. Description: Intramacrophage antileishmanial assay. The format is cell-based, Leishmania donovani. The following applies: antimonial-resistant L. donovani; activity retained 72 hours post lysis.
The subject of series [5] is Vero cells. Description: General/basal cytotoxicity, resazurin assay. (In general: Alamar Blue is a resazurin reagent that responds to reducing activity.)
The test system of series [6] is L. major strain IR173 promastigotes. Description: Leishmania antipromastigote assay. The series is classed as cell-based. The following applies: read-out: Anti-promastigote activity IC50.
The conditions of series [7]: historical data ref 35; cited from earlier work.
For series [8], the system named is T. cruzi strain CL trypomastigotes. Description: T. cruzi antitrypomastigote assay. Conditions: >10 = did not qualify at 10 μM screen. The format is cell-based, Trypanosoma cruzi.

Where “and” joins values, the source holds several entries; their conditions need not be identical. Equal values may be shown once. Entries after “also recorded” stand apart in the source; their conditions may differ.

As for `O=[N+]([O-])c1ccc(/C=N/N=C/c2ccc(Br)cc2)o1` [4a, (1E,2E)-1-(4-Bromobenzylidene)-2-[(5-nitrofuran-2-yl)methylene]hydrazine], in series [1], the “ipa/ipc, ratio of anodic to cathodic current” value turned out to be 0.891; the “ΔEp, wave potential separation (Epa − Epc)” value worked out at 0.26 V; the “E1/2, half wave potential (E1/2 = (Epa + Epc)/2)” value is given as −0.93 V; the “Epa, anodic wave potential” value is −0.80 V. Moreover, the “Epc, cathodic wave potential” value in series [1] is given as −1.06 V. For the same molecule, the 50% inhibitory concentration (IC50) at 72 h in series [2] was > 100000 nM. For the same molecule, in series [3], the “Cidal anti-amastigote activity against L. major” value is “cidal”. For the same molecule, the “Cidal anti-amastigote activity against L. donovani” value in series [4] is “cidal”. Moreover, in series [5], the “Toxicity to mammalian cells, class in words” value is recorded as “low toxicity; also recorded: non-toxic”.

Turning to `O=[N+]([O-])c1ccc(/C=N/N=C/c2ccc([N+](=O)[O-])o2)cc1` [9a, (1E,2E)-1-(4-Nitrobenzylidene)-2-[(5-nitrofuran-2-yl)methylene]hydrazine], in series [1], the “ipa/ipc, ratio of anodic to cathodic current” value is recorded as 0.963; the “ΔEp, wave potential separation (Epa − Epc)” value turned out to be 0.22 V; the “E1/2, half wave potential (E1/2 = (Epa + Epc)/2)” value was −0.95 V; the “Epa, anodic wave potential” value is listed as −0.84 V. Moreover, the “Epc, cathodic wave potential” value in series [1] is −1.06 V. The “Cidal anti-amastigote activity against L. major” value in series [3] is reported as “cidal”. Moreover, the “Cidal anti-amastigote activity against L. donovani” value in series [4] is “cidal”.

On to `C[C@@H]1[C@H](O)[C@@H](C)/C=C/C=C/C=C/C=C/C=C/C=C/C=C/[C@H](O[C@@H]2O[C@H](C)[C@@H](O)[C@H](N)[C@@H]2O)C[C@@H]2O[C@](O)(C[C@@H](O)C[C@@H](O)[C@H](O)CC[C@@H](O)C[C@@H](O)CC(=O)O[C@H]1C)C[C@H](O)[C@H]2C(=O)O` [AmB, amphotericin B], for which the IC50 in series [6] stood at 30 ± 10 nM.

Consider `CC1CS(=O)(=O)CCN1/N=C/c1ccc([N+](=O)[O-])o1` (centres unmarked) [NTX, Nifurtimox], for which the “E1/2, half wave potential” value in series [7] was −0.88 V and −0.88 ^g V.

In the case of `O=[N+]([O-])c1ccc(/C=N/N=C/c2ccco2)cc1` [compound 12, (E)-1-(Furan-2-ylmethylene)-2-[(E)-4-nitrobenzylidene]hydrazine], the “Anti-trypomastigote activity IC50” value in series [8] was “complete loss”. For the same molecule, the “General cytotoxicity Vero IC50” value in series [5] (Vero cells, 48 h, mean ± SD) was “complete loss”.

Broadly, the IC50 is the midpoint of a concentration-inhibition curve.
